Results pooled from the literature.
Target: Serine/threonine-protein kinase Nek6 (NEK6, Homo sapiens, UniProt Q9HC98)
Read-out: enzyme activity
Action: inhibitor

| test | conditions | remaining activity | Compound |
| --- | --- | --- | --- |
|  | 10 µM | 92.7% | Cc1sc(C(=O)NC2COC2)cc1-n1cc(NC(=O)Nc2c(F)cccc2Cl)cn1 |
|  | 10 µM | 83% | FC(F)c1nc2ccccc2n1-c1nc(N2CCOCC2)nc(N2CCOCC2)n1 |
|  | 1 µM | 111% | COc1cc(Cl)c(C(=O)N[C@@H](CN[C@H]2CC[C@@H](N)CC2)Cc2ccc(C#N)cc2)cc1-c1ccc(CN[C@H](C)c2ccc(C)cc2)o1 |
|  | 5 µM | 99.6% | O=C(Nc1cnn(-c2csc(C(=O)NC3COC3)c2)c1)Nc1ccccc1Cl |
|  | 10 µM | 113% | Nc1nc(NC2CCCCC2)sc1C(=O)c1ccccc1 |
|  | 0.1 µM | 131% | Cc1[nH]c(/C=C2\C(=O)Nc3ccc(F)cc32)c(C)c1C(=O)N[C@H]1CCN(C(=O)N(C)C)C1 |
|  | 10 µM | 97% | Nc1nc(Nc2ccccc2)sc1C(=O)c1c(F)cccc1F |
| radiometric | 1 µM | 96% | CC(C)(C)c1nc2c(s1)c1nc(N)ncc1c1ccc(NS(=O)(=O)c3c(F)cccc3F)c(F)c12 |
|  | 1 µM | 99.7% | CC(C)(O)[C@H]1CC[C@H](Nc2ccc3ncc(-c4cccc(C(F)(F)F)c4)n3n2)CC1 |
| radiometric | 1 µM | 55% | Cc1cnc(NC2CCOCC2)nc1-n1cnc(C(=O)NC(CN)c2cc(F)cc(Cl)c2)c1 (stereo not drawn) |
|  | 1 µM | 103% | CCN(CC)CCNC(=O)c1c(C)[nH]c(/C=C2\C(=O)Nc3ccc(F)cc32)c1C |
| radiometric | 1 µM | 97% | COc1cc(Nc2cnc(C#N)c(O[C@H](C)CN(C)C)n2)ncc1-c1cnn(C)c1 |
